Calls of active or inactive are those of the source. The calls are words filed in the database; no cut-off is given here.

Test [1] has as its target T1, Toll-like receptor 9 (Homo sapiens) (UniProt Q9NR96).
T1 sequence (whole entry): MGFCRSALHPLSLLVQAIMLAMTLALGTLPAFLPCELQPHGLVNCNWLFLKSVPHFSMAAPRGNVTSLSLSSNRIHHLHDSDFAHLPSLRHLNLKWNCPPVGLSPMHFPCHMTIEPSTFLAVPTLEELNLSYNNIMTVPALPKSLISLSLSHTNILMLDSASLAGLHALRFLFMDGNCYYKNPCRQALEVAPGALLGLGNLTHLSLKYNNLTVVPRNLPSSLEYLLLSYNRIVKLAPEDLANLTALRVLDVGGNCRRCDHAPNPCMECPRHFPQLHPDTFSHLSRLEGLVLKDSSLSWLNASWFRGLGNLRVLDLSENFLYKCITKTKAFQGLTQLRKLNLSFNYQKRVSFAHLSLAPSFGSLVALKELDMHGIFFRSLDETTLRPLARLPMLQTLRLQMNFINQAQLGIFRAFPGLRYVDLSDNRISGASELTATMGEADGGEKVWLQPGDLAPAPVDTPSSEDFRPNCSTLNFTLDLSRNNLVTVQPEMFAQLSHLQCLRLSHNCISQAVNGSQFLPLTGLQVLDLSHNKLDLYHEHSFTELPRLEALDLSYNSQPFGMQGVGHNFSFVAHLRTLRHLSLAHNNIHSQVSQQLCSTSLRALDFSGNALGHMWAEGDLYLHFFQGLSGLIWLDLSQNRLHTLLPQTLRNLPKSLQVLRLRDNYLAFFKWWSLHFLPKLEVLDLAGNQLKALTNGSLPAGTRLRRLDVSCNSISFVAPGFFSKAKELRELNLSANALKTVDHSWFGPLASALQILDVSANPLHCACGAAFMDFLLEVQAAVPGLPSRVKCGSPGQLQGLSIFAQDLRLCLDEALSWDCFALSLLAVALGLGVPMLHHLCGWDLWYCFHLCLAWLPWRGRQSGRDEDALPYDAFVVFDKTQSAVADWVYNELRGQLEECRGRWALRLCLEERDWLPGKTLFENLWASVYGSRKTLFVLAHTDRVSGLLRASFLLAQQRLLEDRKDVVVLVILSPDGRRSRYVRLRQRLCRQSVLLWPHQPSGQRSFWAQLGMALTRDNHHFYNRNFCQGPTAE
Briefly: Induction of TLR9-mediated immune stimulation in human PBMC assessed as IL12 production at 10 ug/ml after 24 hrs by luminex multiplex assay (RVb = 0.00 ng/ml).

Test [2] addresses T2, Toll-like receptor 9 (Mus musculus) (UniProt Q9EQU3).
T2 sequence (whole entry): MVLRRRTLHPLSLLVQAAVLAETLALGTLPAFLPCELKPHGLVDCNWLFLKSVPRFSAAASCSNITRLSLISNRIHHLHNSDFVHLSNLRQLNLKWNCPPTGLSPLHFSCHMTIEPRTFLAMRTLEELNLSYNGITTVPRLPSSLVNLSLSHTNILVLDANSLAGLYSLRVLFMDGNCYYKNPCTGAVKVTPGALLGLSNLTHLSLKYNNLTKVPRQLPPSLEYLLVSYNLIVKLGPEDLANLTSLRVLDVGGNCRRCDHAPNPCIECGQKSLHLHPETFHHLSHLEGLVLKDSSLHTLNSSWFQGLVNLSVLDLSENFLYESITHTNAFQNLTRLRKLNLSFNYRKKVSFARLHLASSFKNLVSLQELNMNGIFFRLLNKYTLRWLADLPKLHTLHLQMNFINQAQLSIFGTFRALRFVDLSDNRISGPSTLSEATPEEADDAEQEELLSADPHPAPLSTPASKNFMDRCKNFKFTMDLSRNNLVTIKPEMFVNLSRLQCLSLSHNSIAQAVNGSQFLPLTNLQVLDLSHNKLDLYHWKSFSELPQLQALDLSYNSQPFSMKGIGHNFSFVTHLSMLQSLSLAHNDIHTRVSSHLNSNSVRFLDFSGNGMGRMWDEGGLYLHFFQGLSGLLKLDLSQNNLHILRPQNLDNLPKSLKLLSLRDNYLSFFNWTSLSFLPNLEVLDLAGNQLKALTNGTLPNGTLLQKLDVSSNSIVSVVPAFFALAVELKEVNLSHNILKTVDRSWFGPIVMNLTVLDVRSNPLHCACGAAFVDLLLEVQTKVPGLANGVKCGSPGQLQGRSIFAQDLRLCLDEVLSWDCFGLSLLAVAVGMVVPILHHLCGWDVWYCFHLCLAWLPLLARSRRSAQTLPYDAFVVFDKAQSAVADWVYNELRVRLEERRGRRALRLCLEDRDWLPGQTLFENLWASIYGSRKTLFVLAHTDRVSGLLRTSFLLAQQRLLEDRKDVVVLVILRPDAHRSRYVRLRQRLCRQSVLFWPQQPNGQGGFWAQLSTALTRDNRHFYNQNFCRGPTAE
Briefly: Induction of TLR9-mediated IL6 production in C57BL/6 mouse spleen cells after 24 hrs by ELISA. It is filed as cell-based. In a few lines:
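C57BL/6 mouse spleen cells were cultured with agonists at 0.1, 0.3, 1, 3 and 10 μg/mL for 24 h. Secreted IL-12 and IL-6 in the supernatants were measured by ELISA. Values are averages of triplicate wells from one representative of at least two independent experiments.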

Test [3] deals with T1, Toll-like receptor 9 (Homo sapiens). As to the kind of experiment: Induction of TLR9-mediated immune stimulation in human PBMC assessed as MIP1alpha production at 10 ug/ml after 24 hrs by luminex multiplex assay (RVb = 0.01 ng/ml).
The target is the same in test [4]. Briefly: Induction of TLR9-mediated immune stimulation in human PBMC assessed as IL12 production at 2 ug/ml after 24 hrs by luminex multiplex assay (RVb = 0.00 ng/ml).
The subject of test [5] is Mus musculus. Briefly: Immunostimulatory activity in C57BL/6 mouse assessed as increase in serum IL12 level at 1 mg/kg, sc after 2 hrs by ELISA. It is filed as functional, organism-based. Set-up: dose 1 mg/kg. An outline of the steps:
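Female C57BL/6 mice (n=3) received a single subcutaneous agonist dose of 1 mg/kg. Blood was taken by retro-orbital bleeding 2 h later, and serum IL-12 was measured by sandwich ELISA. Values are the mean of three mice ± SD.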
On the technique in general: ELISA stands for enzyme-linked immunosorbent assay.

The target of test [6] is T1, Toll-like receptor 9 (Homo sapiens). As to the kind of experiment: Induction of TLR9-mediated immune stimulation in human PBMC assessed as IL6 production at 10 ug/ml after 24 hrs by luminex multiplex assay (RVb = 0.01 ng/ml).
Test [7] has the same target. Briefly: Induction of TLR9-mediated immune stimulation in human PBMC assessed as IP10 production at 2 ug/ml after 24 hrs by luminex multiplex assay (RVb = 0.00 ng/ml).
Test [8] has the same target. As to the kind of experiment: Induction of TLR9-mediated immune stimulation in human PBMC assessed as RANTES production at 10 ug/ml after 24 hrs by luminex multiplex assay (RVb = 0.05 +/- 0.04 ng/ml).
The target is the same in test [9]. As to the kind of experiment: Induction of TLR9-mediated immune stimulation in human PBMC assessed as IP10 production at 10 ug/ml after 24 hrs by luminex multiplex assay (RVb = 0.00 ng/ml).
The target is the same in test [10]. Briefly: Induction of TLR9-mediated immune stimulation in human PBMC assessed as MIP1alpha production at 2 ug/ml after 24 hrs by luminex multiplex assay (RVb = 0.01 ng/ml).

Regarding `Cc1cn([C@H]2C[C@H](OCCC(O)CCOP(=O)(S)O[C@H]3C[C@H](n4cc(C)c(=O)[nH]c4=O)O[C@@H]3COP(=O)(S)O[C@H]3[C@@H](O)[C@H](n4ccc(N)nc4=O)O[C@@H]3COP(=O)(S)O[C@H]3C[C@H](n4cc(C)c(=O)[nH]c4=O)O[C@@H]3COP(=O)(S)O[C@H]3C[C@H](n4cc(C)c(=O)[nH]c4=O)O[C@@H]3COP(=O)(S)O[C@H]3C[C@H](n4ccc5c(=O)[nH]c(N)nc54)O[C@@H]3COP(=O)(S)O[C@H]3[C@@H](O)[C@H](n4ccc(N)nc4=O)O[C@@H]3COP(=O)(S)O[C@H]3C[C@H](n4cc(C)c(=O)[nH]c4=O)O[C@@H]3COP(=O)(S)O[C@H]3[C@@H](O)[C@H](n4cnc5c(=O)[nH]c(N)nc54)O[C@@H]3COP(=O)(S)O[C@H]3C[C@H](n4cc(C)c(=O)[nH]c4=O)O[C@@H]3COP(=O)(S)O[C@H]3[C@@H](O)[C@H](n4ccc(N)nc4=O)O[C@@H]3COP(=O)(S)O[C@H]3C[C@H](n4cc(C)c(=O)[nH]c4=O)O[C@@H]3CO)[C@@H](COP(=O)(S)O[C@H]3[C@@H](O)[C@H](n4ccc(N)nc4=O)O[C@@H]3COP(=O)(S)O[C@H]3C[C@H](n4cc(C)c(=O)[nH]c4=O)O[C@@H]3COP(=O)(S)O[C@H]3C[C@H](n4cc(C)c(=O)[nH]c4=O)O[C@@H]3COP(=O)(S)O[C@H]3C[C@H](n4ccc5c(=O)[nH]c(N)nc54)O[C@@H]3COP(=O)(S)O[C@H]3[C@@H](O)[C@H](n4ccc(N)nc4=O)O[C@@H]3COP(=O)(S)O[C@H]3C[C@H](n4cc(C)c(=O)[nH]c4=O)O[C@@H]3COP(=O)(S)O[C@H]3[C@@H](O)[C@H](n4cnc5c(=O)[nH]c(N)nc54)O[C@@H]3COP(=O)(S)O[C@H]3C[C@H](n4cc(C)c(=O)[nH]c4=O)O[C@@H]3COP(=O)(S)O[C@H]3[C@@H](O)[C@H](n4ccc(N)nc4=O)O[C@@H]3COP(=O)(S)O[C@H]3C[C@H](n4cc(C)c(=O)[nH]c4=O)O[C@@H]3CO)O2)c(=O)[nH]c1=O` (stereo not given in full), the Activity in test [1] was 0.17 ng/mL; in [2] it was “Dose-dependent effect”; in test [3], 0.17 ng/mL; in test [4], 0.14 ng/mL; in test [6] it was 0.47 ng/mL; in test [7], 0.02 ng/mL. Besides, the Activity came to 1.15 ng/mL in [8], 0.02 ng/mL in [9] and 0.05 ng/mL in test [10]. In test [5], the result was Active.
Turning to `Cc1cn([C@H]2C[C@H](OCC[C@H](O)COP(=O)(S)O[C@H]3C[C@H](n4cc(C)c(=O)[nH]c4=O)O[C@@H]3COP(=O)(S)O[C@H]3[C@@H](O)[C@H](n4ccc(N)nc4=O)O[C@@H]3COP(=O)(S)O[C@H]3C[C@H](n4cc(C)c(=O)[nH]c4=O)O[C@@H]3COP(=O)(S)O[C@H]3C[C@H](n4cc(C)c(=O)[nH]c4=O)O[C@@H]3COP(=O)(S)O[C@H]3C[C@H](n4ccc5c(=O)[nH]c(N)nc54)O[C@@H]3COP(=O)(S)O[C@H]3[C@@H](O)[C@H](n4ccc(N)nc4=O)O[C@@H]3COP(=O)(S)O[C@H]3C[C@H](n4cc(C)c(=O)[nH]c4=O)O[C@@H]3COP(=O)(S)O[C@H]3[C@@H](O)[C@H](n4cnc5c(=O)[nH]c(N)nc54)O[C@@H]3COP(=O)(S)O[C@H]3C[C@H](n4cc(C)c(=O)[nH]c4=O)O[C@@H]3COP(=O)(S)O[C@H]3[C@@H](O)[C@H](n4ccc(N)nc4=O)O[C@@H]3COP(=O)(S)O[C@H]3C[C@H](n4cc(C)c(=O)[nH]c4=O)O[C@@H]3CO)[C@@H](COP(=O)(S)O[C@H]3[C@@H](O)[C@H](n4ccc(N)nc4=O)O[C@@H]3COP(=O)(S)O[C@H]3C[C@H](n4cc(C)c(=O)[nH]c4=O)O[C@@H]3COP(=O)(S)O[C@H]3C[C@H](n4cc(C)c(=O)[nH]c4=O)O[C@@H]3COP(=O)(S)O[C@H]3C[C@H](n4ccc5c(=O)[nH]c(N)nc54)O[C@@H]3COP(=O)(S)O[C@H]3[C@@H](O)[C@H](n4ccc(N)nc4=O)O[C@@H]3COP(=O)(S)O[C@H]3C[C@H](n4cc(C)c(=O)[nH]c4=O)O[C@@H]3COP(=O)(S)O[C@H]3[C@@H](O)[C@H](n4cnc5c(=O)[nH]c(N)nc54)O[C@@H]3COP(=O)(S)O[C@H]3C[C@H](n4cc(C)c(=O)[nH]c4=O)O[C@@H]3COP(=O)(S)O[C@H]3[C@@H](O)[C@H](n4ccc(N)nc4=O)O[C@@H]3COP(=O)(S)O[C@H]3C[C@H](n4cc(C)c(=O)[nH]c4=O)O[C@@H]3CO)O2)c(=O)[nH]c1=O` (stereo not given in full), the Activity in test [1] was 0.2 ng/mL; in test [2] it was “Dose-dependent effect”; in test [3] it was 0.32 ng/mL; in test [4] it was 0.16 ng/mL; in test [6], 0.73 ng/mL; in test [7], 0.79 ng/mL. Moreover, the Activity in test [8] was 0.98 ng/mL; in test [9], 0.99 ng/mL; in test [10] it was 0.16 ng/mL. Besides, the outcome in test [5] was Active.
